Results reported in ChEMBL document CHEMBL3769393, “Chiral pool synthesis and biological evaluation of C-furanosidic and acyclic LpxC inhibitors” (Eur J Med Chem, 2016).
pIC50, pKi: −log10 of the molar value.

Test system: not listed separately
Assay: Inhibition of Escherichia coli BL21(DE3) LpxC C63A mutant using UDP-3-O-(R-3-hydroxymyristoyl)-N-acetylglucosamine as substrate incubated for 30 mins by o-phthaldialdehyde-2-mercaptoethanol based fluorescence assay
For `O=C(NO)[C@H]1O[C@@H](c2ccc(C#Cc3ccc(CN4CCOCC4)cc3)cc2)[C@@H](O)[C@H]1O`, the pIC50 was < 3.70. `O=C(NO)[C@H](CO)O[C@H](CO)c1ccc(C#Cc2ccc(CN3CCOCC3)cc2)cc1` gave a pIC50 of 5.59. With `O=C(NO)[C@H](CO)O[C@@H](CO)c1ccc(C#CC#Cc2ccccc2)cc1` the pIC50 was 5.36. With `O=C(NO)[C@@H](CO)O[C@@H](CO)c1ccc(C#Cc2ccc(CN3CCOCC3)cc2)cc1` the pIC50 was 3.74. `O=C(NO)[C@H](CO)O[C@H](CO)c1ccc(C#CC#Cc2ccccc2)cc1` showed a pIC50 of 5.77. `O=C(NO)[C@H]1O[C@H](c2ccc(C#Cc3ccccc3)cc2)[C@@H](O)[C@H]1O` showed a pIC50 of 4.37. Compound `O=C(NO)[C@@H]1O[C@@H](c2ccc(C#Cc3ccc(CN4CCOCC4)cc3)cc2)[C@@H](O)[C@H]1O` has a pIC50 of 5.00. For `O=C(NO)[C@H](CO)O[C@@H](CO)c1ccc(C#Cc2ccc(CN3CCOCC3)cc2)cc1`, the pIC50 was 4.68. In the case of `O=C(NO)[C@H](CO)O[C@@H](CO)c1ccc(C#Cc2ccccc2)cc1`, the pIC50 was 3.82. Compound `O=C(NO)[C@@H]1C[C@H](O)[C@H](c2ccc(C#Cc3ccc(CN4CCOCC4)cc3)cc2)O1` has a pIC50 of 4.06. In the case of `O=C(NO)[C@@H]1O[C@H](c2ccc(C#Cc3ccc(CN4CCOCC4)cc3)cc2)[C@@H](O)[C@H]1O`, the pIC50 was 4.38. Compound `O=C(NO)[C@@H](CO)O[C@@H](CO)c1ccc(C#CC#Cc2ccccc2)cc1` has a pIC50 of 4.70. For `O=C(NO)[C@@H]1O[C@H](c2ccc(C#Cc3ccccc3)cc2)[C@@H](O)[C@H]1O`, the pIC50 was < 3.70.

Test system: Escherichia coli
Assay: Antibacterial activity against Escherichia coli BL21(DE3) cells assessed as diameter of zone of growth inhibition after overnight incubation at 37 degC by agar disc diffusion clearance assay
Assay type: functional
In short: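 Overnight LB broth cultures (37 °C, 200 rpm); 150 µL spread on LB agar. 6 mm filter discs loaded with 15 µL of 10 mM compound in DMSO. DMSO disc as negative control, CHIR-090 as positive control. Plates kept overnight at 37 °C, then diameter of the growth-inhibition zone measured.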
With `O=C(NO)[C@H]1O[C@@H](c2ccc(C#Cc3ccc(CN4CCOCC4)cc3)cc2)[C@@H](O)[C@H]1O` the “diameter of the inhibition zone (DIZ)” value was <6 mm. In the case of `O=C(NO)[C@H](CO)O[C@H](CO)c1ccc(C#Cc2ccc(CN3CCOCC3)cc2)cc1`, the “diameter of the inhibition zone (DIZ)” value was 9.6 mm. In the case of `O=C(NO)[C@H](CO)O[C@@H](CO)c1ccc(C#CC#Cc2ccccc2)cc1`, the “diameter of the inhibition zone (DIZ)” value was 9 mm. For `O=C(NO)[C@@H](CO)O[C@@H](CO)c1ccc(C#Cc2ccc(CN3CCOCC3)cc2)cc1`, the “diameter of the inhibition zone (DIZ)” value was <6 mm. In the case of `O=C(NO)[C@H](CO)O[C@H](CO)c1ccc(C#CC#Cc2ccccc2)cc1`, the “diameter of the inhibition zone (DIZ)” value was 13.7 mm. With `O=C(NO)[C@H]1O[C@H](c2ccc(C#Cc3ccccc3)cc2)[C@@H](O)[C@H]1O` the “diameter of the inhibition zone (DIZ)” value was 6.8 mm. With `O=C(NO)[C@@H]1O[C@@H](c2ccc(C#Cc3ccc(CN4CCOCC4)cc3)cc2)[C@@H](O)[C@H]1O` the “diameter of the inhibition zone (DIZ)” value was <6 mm. With `O=C(NO)[C@H](CO)O[C@@H](CO)c1ccc(C#Cc2ccc(CN3CCOCC3)cc2)cc1` the “diameter of the inhibition zone (DIZ)” value was 14.3 mm. For `O=C(NO)[C@H](CO)O[C@@H](CO)c1ccc(C#Cc2ccccc2)cc1`, the “diameter of the inhibition zone (DIZ)” value was 6.8 mm. In the case of `O=C(NO)[C@@H]1C[C@H](O)[C@H](c2ccc(C#Cc3ccc(CN4CCOCC4)cc3)cc2)O1`, the “diameter of the inhibition zone (DIZ)” value was <6 mm. In the case of `O=C(NO)[C@@H]1O[C@H](c2ccc(C#Cc3ccc(CN4CCOCC4)cc3)cc2)[C@@H](O)[C@H]1O`, the “diameter of the inhibition zone (DIZ)” value was <6 mm. With `O=C(NO)[C@@H](CO)O[C@@H](CO)c1ccc(C#CC#Cc2ccccc2)cc1` the “diameter of the inhibition zone (DIZ)” value was 7.1 mm. In the case of `O=C(NO)[C@@H]1O[C@H](c2ccc(C#Cc3ccccc3)cc2)[C@@H](O)[C@H]1O`, the “diameter of the inhibition zone (DIZ)” value was <6 mm.

Test system: Escherichia coli
Assay: Antibacterial activity against envA mutant Escherichia coli D22 cells assessed as diameter of zone of growth inhibition after overnight incubation at 37 degC by agar disc diffusion clearance assay
Assay type: functional
In short: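 E. coli D22 (defective strain) grown overnight in LB broth at 37 °C, 200 rpm; 150 µL of overnight suspension spread on LB agar. 6 mm filter paper discs loaded with 15 µL compound (10 mM in DMSO); DMSO disc as negative control, CHIR-090 as positive control. Plates incubated overnight at 37 °C; growth-inhibition zone diameter measured.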
With `O=C(NO)[C@H]1O[C@@H](c2ccc(C#Cc3ccc(CN4CCOCC4)cc3)cc2)[C@@H](O)[C@H]1O` the “diameter of the inhibition zone (DIZ)” value was 13.2 mm. For `O=C(NO)[C@H](CO)O[C@H](CO)c1ccc(C#Cc2ccc(CN3CCOCC3)cc2)cc1`, the “diameter of the inhibition zone (DIZ)” value was 20.4 mm. In the case of `O=C(NO)[C@H](CO)O[C@@H](CO)c1ccc(C#CC#Cc2ccccc2)cc1`, the “diameter of the inhibition zone (DIZ)” value was 18 mm. In the case of `O=C(NO)[C@@H](CO)O[C@@H](CO)c1ccc(C#Cc2ccc(CN3CCOCC3)cc2)cc1`, the “diameter of the inhibition zone (DIZ)” value was 20.3 mm. For `O=C(NO)[C@H](CO)O[C@H](CO)c1ccc(C#CC#Cc2ccccc2)cc1`, the “diameter of the inhibition zone (DIZ)” value was 21.3 mm. With `O=C(NO)[C@H]1O[C@H](c2ccc(C#Cc3ccccc3)cc2)[C@@H](O)[C@H]1O` the “diameter of the inhibition zone (DIZ)” value was 13.6 mm. With `O=C(NO)[C@@H]1O[C@@H](c2ccc(C#Cc3ccc(CN4CCOCC4)cc3)cc2)[C@@H](O)[C@H]1O` the “diameter of the inhibition zone (DIZ)” value was 22.1 mm. For `O=C(NO)[C@H](CO)O[C@@H](CO)c1ccc(C#Cc2ccc(CN3CCOCC3)cc2)cc1`, the “diameter of the inhibition zone (DIZ)” value was 27.9 mm. With `O=C(NO)[C@H](CO)O[C@@H](CO)c1ccc(C#Cc2ccccc2)cc1` the “diameter of the inhibition zone (DIZ)” value was 21.3 mm. For `O=C(NO)[C@@H]1C[C@H](O)[C@H](c2ccc(C#Cc3ccc(CN4CCOCC4)cc3)cc2)O1`, the “diameter of the inhibition zone (DIZ)” value was 15.3 mm. With `O=C(NO)[C@@H](CO)O[C@@H](CO)c1ccc(C#CC#Cc2ccccc2)cc1` the “diameter of the inhibition zone (DIZ)” value was 10.5 mm. For `O=C(NO)[C@@H]1O[C@H](c2ccc(C#Cc3ccccc3)cc2)[C@@H](O)[C@H]1O`, the “diameter of the inhibition zone (DIZ)” value was 16.3 mm.

Test system: not listed separately
Assay: Inhibition of Escherichia coli BL21(DE3) LpxC C63A mutant using UDP-3-O-(R-3-hydroxymyristoyl)-N-acetylglucosamine as substrate incubated for 30 mins by Cheng-Prusoff equation analysis
With `O=C(NO)[C@H]1O[C@@H](c2ccc(C#Cc3ccc(CN4CCOCC4)cc3)cc2)[C@@H](O)[C@H]1O` the pKi was < 4.56. For `O=C(NO)[C@H](CO)O[C@H](CO)c1ccc(C#Cc2ccc(CN3CCOCC3)cc2)cc1`, the pKi was 6.46. Work on `O=C(NO)[C@H](CO)O[C@@H](CO)c1ccc(C#CC#Cc2ccccc2)cc1` yielded a pKi of 6.22. Compound `O=C(NO)[C@@H](CO)O[C@@H](CO)c1ccc(C#Cc2ccc(CN3CCOCC3)cc2)cc1` has a pKi of 4.60. `O=C(NO)[C@H](CO)O[C@H](CO)c1ccc(C#CC#Cc2ccccc2)cc1` showed a pKi of 6.64. `O=C(NO)[C@H]1O[C@H](c2ccc(C#Cc3ccccc3)cc2)[C@@H](O)[C@H]1O` showed a pKi of 5.23. For `O=C(NO)[C@@H]1O[C@@H](c2ccc(C#Cc3ccc(CN4CCOCC4)cc3)cc2)[C@@H](O)[C@H]1O`, the pKi was 5.85. Compound `O=C(NO)[C@H](CO)O[C@@H](CO)c1ccc(C#Cc2ccc(CN3CCOCC3)cc2)cc1` has a pKi of 5.54. `O=C(NO)[C@H](CO)O[C@@H](CO)c1ccc(C#Cc2ccccc2)cc1` showed a pKi of 4.68. Work on `O=C(NO)[C@@H]1C[C@H](O)[C@H](c2ccc(C#Cc3ccc(CN4CCOCC4)cc3)cc2)O1` yielded a pKi of 4.92. With `O=C(NO)[C@@H]1O[C@H](c2ccc(C#Cc3ccc(CN4CCOCC4)cc3)cc2)[C@@H](O)[C@H]1O` the pKi was 5.24. `O=C(NO)[C@@H](CO)O[C@@H](CO)c1ccc(C#CC#Cc2ccccc2)cc1` showed a pKi of 5.57. In the case of `O=C(NO)[C@@H]1O[C@H](c2ccc(C#Cc3ccccc3)cc2)[C@@H](O)[C@H]1O`, the pKi was < 4.56.
